According to ChEMBL document CHEMBL3580644, “Synthesis of piperlongumine analogues and discovery of nuclear factor erythroid 2-related factor 2 (Nrf2) activators as potential neuroprotective agents” (J Med Chem, 2015):
Activity calls are given as the source filed them. The calls are words filed in the database; no cut-off is given here.

Columns and labels:
[1] = Cytotoxicity against rat PC12 cells assessed as reduction in cell viability at 20 uM to 100 uM incubated for 24 hrs by MTT assay; assay type: cell-based; settings: pc-12, 24 h
[2] = Cytoprotection activity against H2O2-induced cytotoxicity in rat PC12 cells assessed as increase in cell viability at 20 uM pre-incubated for 24 hrs before H2O2 exposure for 12 hrs by MTT assay; assay type: functional, PC-12
PC-12 [3] = assay: Cytoprotection activity against 6-OHDA-induced oxidative stress in rat PC12 cells assessed as reduction in ROS generation at 10 and 20 uM pre-incubated for 24 hrs before 6-OHDA exposure for 5 hrs by DCFH-DA dye based fluorescent microscopy; assay type: functional, cell-based
[4] = Antioxidant activity assessed as DPPH radical scavenging activity at 20 uM incubated for 30 mins by spectrophotometry; assay type: physicochemical; settings: 0.5 h
PC-12 [5] = assay: Induction of antioxidant genes expression in rat PC12 cells assessed as increase in HO1 mRNA level at 20 uM incubated for 6 hrs by qRT-PCR method; assay type: functional, cell-based
Procedure, shortened: (§1)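 PC12 cells, 1×10^6 per 60-mm dish, 1 day, then 20 μM compound for 0, 3, 6 and 12 h; total RNA isolated, quantified by 260/280 absorbance; mRNA by real-time RT-PCR normalized to GAPDH; mean ± SD of three independent experiments versus 0 h.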

PC-12 [6] = assay: Induction of antioxidant genes expression in rat PC12 cells assessed as increase in TrxR1 mRNA level at 20 uM incubated for 3 hrs by qRT-PCR method; assay type: functional, cell-based
Procedure, shortened: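 PC12 cells (1×10^6 per 60-mm dish) seeded 1 day, then exposed to 20 μM compound for 0, 3, 6 and 12 h. Total RNA isolated and quantified by 260/280 absorbance. Transcripts measured by qRT-PCR, normalized to GAPDH internal control, compared against 0 h control. Means ± SD of three independent experiments.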

PC-12 [7] = assay: Induction of antioxidant genes expression in rat PC12 cells assessed as increase in Trx1 mRNA level at 20 uM incubated for 3 hrs by qRT-PCR method; assay type: functional, cell-based; procedure, shortened: as §1
PC-12 [8] = assay: Induction of antioxidant genes expression in rat PC12 cells assessed as increase in Trx1 mRNA level at 20 uM incubated for 12 hrs by qRT-PCR method; assay type: functional, cell-based; procedure, shortened: as §1
PC-12 [9] = assay: Induction of antioxidant defense system in rat PC12 cells assessed as increase in GSH level incubated for 24 hrs; assay type: functional, cell-based
Procedure, shortened: (§2)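 Total glutathione: cells extracted in KPE buffer (0.1% Triton X-100, 0.6% sulfosalicylic acid, 5 mM EDTA, 0.1 M PBS pH 7.5), sonicated on ice, centrifuged 3000 g 4 min at 4 °C; supernatant assayed enzymatically. PC12 cells 1×10^6 in 60-mm dishes, compound 24 h; stress lines add 500 μM H2O2 or 200 μM 6-OHDA 12 h.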

PC-12 [10] = assay: Induction of antioxidant defense system in rat PC12 cells assessed as increase in TrxR activity level incubated for 24 hrs by Escherichia coli Trx based assay; assay type: functional, cell-based
Procedure, shortened: (§3)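 Cellular TrxR activity: extract with 20 μg protein incubated 30 min at 37 °C in 100 mM Tris-HCl pH 7.4 containing 0.3 mM insulin, 660 μM NADPH, 3 mM EDTA, 4 μM E. coli Trx; stopped with 1 mM DTNB in 6 M guanidine-HCl pH 8.0; A412 minus Trx-free blank; % of DMSO control.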

PC-12 [11] = assay: Cytoprotection activity against H2O2-induced oxidative stress in rat PC12 cells assessed as Trx activity at pre-incubated for 24 hrs before H2O2 exposure for 12 hrs by recombinant rat TrxR1 based assay; assay type: functional, cell-based
Procedure, shortened: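 Cellular Trx activity: extract with 20 μg protein incubated 30 min at 37 °C in 100 mM Tris-HCl pH 7.4 with 0.3 mM insulin, 660 μM NADPH, 3 mM EDTA, 60 nM recombinant rat TrxR1; stopped with 1 mM DTNB in 6 M guanidine-HCl pH 8.0; A412 minus TrxR-free blank; % of DMSO control.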

PC-12 [12] = assay: Cytoprotection activity against H2O2-induced oxidative stress in rat PC12 cells assessed as TrxR1 activity at pre-incubated for 24 hrs before H2O2 exposure for 12 hrs by Escherichia coli Trx based assay; assay type: functional, cell-based; procedure, shortened: as §3
PC-12 [13] = assay: Induction of antioxidant genes expression in rat PC12 cells assessed as increase in TrxR1 activity at 10 and 20 uM incubated for 20 hrs by TRFS-green dye based fluorescent microscopy; assay type: functional, cell-based
Procedure, shortened: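 PC12 cells 2×10^5/well, 24 h, then compound 20 h; TRFS-green added to 10 μM final and incubated 4 h at 37 °C in the dark; green fluorescence intensity imaged by fluorescence microscopy as relative cellular TrxR activity.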

PC-12 [14] = assay: Cytoprotection activity against 6-OHDA-induced oxidative stress in rat PC12 cells assessed as GSH level at pre-incubated for 24 hrs before 6-OHDA exposure for 12 hrs; assay type: functional, cell-based; procedure, shortened: as §2
PC-12 [15] = assay: Cytoprotection activity against 6-OHDA-induced oxidative stress in rat PC12 cells assessed as TrxR1 activity at pre-incubated for 24 hrs before 6-OHDA exposure for 12 hrs by Escherichia coli Trx based assay; assay type: functional, cell-based; procedure, shortened: as §3

For `COc1ccc(/C=C/C(=O)N2CCCC2=O)cc1`, the Activity [1] was “Non-toxic”, the Activity [2] was 80% and the Activity (PC-12 [3]) was “Dose-dependent effect”. For the same compound, the Activity [4] was “Not Active”, the Activity (PC-12 [5]) was “Active” and the Activity (PC-12 [6]) was “Active”. The Activity (PC-12 [7]) was “Active”, the Activity (PC-12 [8]) was “Active” and the Activity (PC-12 [9]) was “Active”. For the same compound, the Activity (PC-12 [10]) was “Active”, the Activity (PC-12 [11]) was “Active” and the Activity (PC-12 [12]) was “Active”. The Activity (PC-12 [13]) was “Active”, the Activity (PC-12 [14]) was “Active” and the Activity (PC-12 [15]) was “Active”.

With `COc1cc(/C=C/C(=O)N2CCCCC2=O)cc(OC)c1OC` the Activity [1] was “Non-toxic”, the Activity [2] was 75% and the Activity (PC-12 [3]) was “Dose-dependent effect”. For the same compound, the Activity [4] was “Not Active”, the Activity (PC-12 [5]) was “Active” and the Activity (PC-12 [6]) was “Active”. For the same compound, the Activity (PC-12 [7]) was “Active”, the Activity (PC-12 [8]) was “Active” and the Activity (PC-12 [9]) was “Active”. For the same compound, the Activity (PC-12 [10]) was “Active”, the Activity (PC-12 [11]) was “Active” and the Activity (PC-12 [12]) was “Active”. The Activity (PC-12 [13]) was “Active”, the Activity (PC-12 [14]) was “Active” and the Activity (PC-12 [15]) was “Active”.
